# Results taken from ChEMBL document CHEMBL1124821, “Design of an antithrombotic-antihypertensive agent (Wy 27569). Synthesis and evaluation of a series of 2-heteroaryl-substituted dihydropyridines” (J Med Chem, 1990).
# Several values for one entry are separate records, joined by “and”; a condition that tells them apart may be missing. Equal values may be shown once.
# Columns and labels:
# Rattus norvegicus [1] = assay: Reduction in blood pressure of rats, 2 hr after 0.03 mmol/kg p.o. administration; format: functional
# Outline: (§1)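 Female SHR (250–300 g) kept in 37 °C constant-temperature housing; systolic pressure measured by tail-cuff with a pneumatic pulse transducer. Rats below 155 mmHg discarded. Groups of four given a single oral dose in 0.5% (hydroxypropyl)methylcellulose–0.9% saline (10 mL/kg) or vehicle alone; pressure recorded before dosing and at 2, 6 and 24 h. Analysed by analysis of variance.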
# Rattus norvegicus [2] = assay: The compound was tested for reducing blood pressure in rats after 6 hours of 0.03 mmol/kg oral administration; format: functional; outline: as §1
# Rattus norvegicus [3] = assay: The compound was tested for reducing blood pressure in rats after 6 hours of 0.03 mmol/kg oral administration.; format: functional; outline: as §1
# [4] = target: Thromboxane-A synthase (Oryctolagus cuniculus); assay: Inhibition of Thromboxane A2 synthase in rabbit platelets in vitro
# Rattus norvegicus [5] = assay: The compound was tested for reducing blood pressure in rats after 2 hours of 0.003 mmol/kg oral administration.; format: functional; outline: as §1
# Rattus norvegicus [6] = assay: The compound was tested for reducing blood pressure in rats after 6 hours of 0.003 mmol/kg oral administration.; format: functional; outline: as §1
# Homo sapiens [7] = species on record: Homo sapiens; assay: The compound was tested for effects of compound on 6-KPGF1alpha production at molar concentration of 10e-5 in human platelet rich plasma; format: functional
# Homo sapiens [8] = species on record: Homo sapiens; assay: The compound was tested for effects of compound on TXB2 production at molar concentration of 10e-7 in human platelet rich plasma; format: functional
# Rattus norvegicus [9] = assay: The compound was tested for plasma levels of 6-KPGF1alpha in rats after 2 hr following dose 3(mg/kg) in oral administration; format: functional, organism-based
# Outline: (§2)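 Female normotensive rats killed by CO₂ asphyxiation 2 h after oral dosing with compound or vehicle (n = 10–13 per group). Blood taken from the posterior vena cava with 1% EDTA, centrifuged at once (10000g, 10 min), and plasma stored at –30 °C. TXB₂ and 6-KPGF1α measured by radioimmunoassay, in pg/mL, mean ± SEM. p < 0.05 versus controls taken as significant.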
# Homo sapiens [10] = species on record: Homo sapiens; assay: The compound was tested for effects of compound on 6-KPGF1alpha production at molar concentration of 10e-3 in human platelet rich plasma; format: functional
# Homo sapiens [11] = species on record: Homo sapiens; assay: The compound was tested for effects of compound on TXB2 production at different molar concentration of 10e-4 in human platelet rich plasma; format: functional
# Homo sapiens [12] = species on record: Homo sapiens; assay: The compound was tested for effects of compound on TXB2 production at different molar concentration of 10e-3 in human platelet rich plasma; format: functional
# Homo sapiens [13] = species on record: Homo sapiens; assay: The compound was tested for effects of compound on TXB2 production at molar concentration of 10e-6 in human platelet rich plasma; format: functional
# Homo sapiens [14] = species on record: Homo sapiens; assay: The compound was tested for effects of compound on 6-KPGF1alpha production at molar concentration of 10e-7 in human platelet rich plasma; format: functional
# Rattus norvegicus [15] = assay: The compound was tested for plasma levels of TXB2 in rats after 2 hr following dose 10(mg/kg) in oral administration; format: functional, organism-based; outline: as §2
# Homo sapiens [16] = species on record: Homo sapiens; assay: The compound was tested for effects of compound on 6-KPGF1alpha production at molar concentration of 10e-6 in human platelet rich plasma; format: functional
# Rattus norvegicus [17] = assay: The compound was tested for reducing blood pressure in rats after 2 hours of 0.03 mmol/kg oral administration; format: functional; outline: as §1
# Rattus norvegicus [18] = assay: The compound was tested for reducing blood pressure in rats after 2 hours of 0.003 mmol/kg oral administration; format: functional; outline: as §1
# Rattus norvegicus [19] = assay: The compound was tested for plasma levels of TXB2 in rats after 2 hr following dose 1(mg/kg) in oral administration; format: functional, organism-based; outline: as §2
# Rattus norvegicus [20] = assay: The compound was tested for plasma levels of 6-KPGF1alpha in rats after 2 hr following dose 0.3(mg/kg) in oral administration; format: functional, organism-based; outline: as §2
# Homo sapiens [21] = species on record: Homo sapiens; assay: The compound was tested for effects of compound on TXB2 production at molar concentration of 10e-5 in human platelet rich plasma; format: functional
# Rattus norvegicus [22] = assay: The compound was tested for plasma levels of 6-KPGF1alpha in rats after 2 hr following dose 10(mg/kg) in oral administration.; format: functional, organism-based; outline: as §2
# Rattus norvegicus [23] = assay: The compound was tested for plasma levels of TXB2 in rats after 2 hr following dose 3(mg/kg) in oral administration (P<0.05); format: functional, organism-based; outline: as §2
# Rattus norvegicus [24] = assay: The compound was tested for plasma levels of TXB2 in rats after 2 hr following dose 0.3(mg/kg) in oral administration; format: functional, organism-based; outline: as §2
# Homo sapiens [25] = species on record: Homo sapiens; assay: The compound was tested for effects of compound on 6-KPGF1alpha production at molar concentration of 10e-4 in human platelet rich plasma; format: functional
# Rattus norvegicus [26] = assay: The compound was tested for plasma levels of TXB2 in rats after 2 hr following dose 3(mg/kg) in oral administration. (p<0.05); format: functional, organism-based; outline: as §2
# Rattus norvegicus [27] = assay: The compound was tested for plasma levels of TXB2 in rats after 2 hr following dose 10(mg/kg) in oral administration.; format: functional, organism-based; outline: as §2
# Rattus norvegicus [28] = assay: The compound was tested for plasma levels of TXB2 in rats after 2 hr following dose 3(mg/kg) in oral administration.; format: functional, organism-based; outline: as §2
# Homo sapiens [29] = species on record: Homo sapiens; assay: The compound was tested for effects of compound on TXB2 production at molar concentration of 10e-4 in human platelet rich plasma; format: functional
# Homo sapiens [30] = species on record: Homo sapiens; assay: The compound was tested for effects of compound on TXB2 production at molar concentration of 10e-3 in human platelet rich plasma; format: functional
# Homo sapiens [31] = species on record: Homo sapiens; assay: The compound was tested for effects of compound on TXB2 production at different molar concentration of 10e-6 in human platelet rich plasma; format: functional
# Homo sapiens [32] = species on record: Homo sapiens; assay: The compound was tested for effects of compound on TXB2 production at different molar concentration of 10e-7 in human platelet rich plasma; format: functional
# Homo sapiens [33] = species on record: Homo sapiens; assay: The compound was tested for effects of compound on TXB2 production at different molar concentration of 10e-5 in human platelet rich plasma; format: functional
# Rattus norvegicus [34] = assay: The compound was tested for plasma levels of 6-KPGF1alpha in rats after 2 hr following dose 3(mg/kg) in oral administration. (p<0.05); format: functional, organism-based; outline: as §2
smiles,measurement,setting,value
CCO/C(O)=C1\C(COCCn2ccnc2)=NC(C)=C(C(=O)OC)C1c1cccc([N+](=O)[O-])c1.Cl (stereo unspecified),Decrease in blood pressure,Rattus norvegicus [1],56%
same,Decrease in blood pressure,Rattus norvegicus [2],42%
CCO/C(O)=C1\C(COCc2cccnc2)=NC(C)=C(C(=O)OC)C1c1cccc([N+](=O)[O-])c1.Cl (stereo unspecified),Decrease in blood pressure,Rattus norvegicus [1],18%
CCOC(=O)C1=C(COc2cccnc2)NC(C)=C(C(=O)OC)C1c1cccc([N+](=O)[O-])c1.Cl (stereo unspecified),Decrease in blood pressure,Rattus norvegicus [1],40%
CCO/C(O)=C1\C(Cn2ccnc2)=NC(C)=C(C(=O)OC(C)C)C1c1cccc([N+](=O)[O-])c1.Cl (stereo unspecified),Decrease in blood pressure,Rattus norvegicus [1],21%
same,Decrease in blood pressure,Rattus norvegicus [3],19%
CCO/C(O)=C1\C(C)=NC(Cn2ccnc2)=C(C(=O)OC)C1c1cccc(C(F)(F)F)c1Cl (stereo unspecified),Decrease in blood pressure,Rattus norvegicus [1],16%
same,IC50,[4],125 µM
CCO/C(O)=C1\C(Cn2ccnc2)=NC(C)=C(C(=O)OC)C1c1cccc(Cl)c1Cl (stereo unspecified),Decrease in blood pressure,Rattus norvegicus [5],40%
same,Decrease in blood pressure,Rattus norvegicus [1],54%
same,Decrease in blood pressure,Rattus norvegicus [3],49%
same,Decrease in blood pressure,Rattus norvegicus [6],20%
CCOC(=O)C1=C(CCn2ccnc2)N=C(CCn2ccnc2)/C(=C(/O)OCC)C1c1cccc([N+](=O)[O-])c1 (stereo unspecified),IC50,[4],5.3 µM
CCO/C(O)=C1\C(Cn2ccnc2)=NC(C)=C(C(=O)OC)C1c1ccccc1OC(F)F (stereo unspecified),Decrease in blood pressure,Rattus norvegicus [1],55% and 48%
Br.CCO/C(O)=C1\C(Cn2ccnc2)=NC(C)=C(C(=O)OC)C1c1c(F)cccc1Cl (stereo unspecified),Decrease in blood pressure,Rattus norvegicus [1],48% and 35%
same,IC50,[4],19.5 µM
CCOC(=O)C1=C(C)N=C(CCn2ccnc2)/C(=C(/O)OCC)C1c1ccccc1[N+](=O)[O-].O=C(O)/C=C\C(=O)O (stereo unspecified),Decrease in blood pressure,Rattus norvegicus [1],44%
same,IC50,[4],2.3 µM
CCO/C(O)=C1\C(Cn2ccnc2)=NC(C)=C(C(=O)OC)C1c1ccccc1Cl (stereo unspecified),Decrease in blood pressure,Rattus norvegicus [1],31%
same,Decrease in blood pressure,Rattus norvegicus [3],15%
same,IC50,[4],0.5 µM
CCO/C(O)=C1\C(Cn2ccnc2)=NC(C)=C(C(=O)OC)C1c1cccc(C(F)(F)F)c1Cl (stereo unspecified),Decrease in blood pressure,Rattus norvegicus [5],16%
same,Decrease in blood pressure,Rattus norvegicus [1],60%
same,Decrease in blood pressure,Rattus norvegicus [3],52%
CCOC(=O)C1=C(C)N=C(Cn2ccnc2)/C(=C(/O)OCC)C1c1cccc([N+](=O)[O-])c1.Cl (stereo unspecified),Decrease in blood pressure,Rattus norvegicus [1],47%
same,Decrease in blood pressure,Rattus norvegicus [3],13%
CCO/C(O)=C1\C(Cn2ccnc2)=NC(C)=C(C(=O)OC)C1c1ccccc1[N+](=O)[O-] (stereo unspecified),Decrease in blood pressure,Rattus norvegicus [5],44%
same,Decrease in blood pressure,Rattus norvegicus [1],59%
same,Decrease in blood pressure,Rattus norvegicus [3],56%
same,Decrease in blood pressure,Rattus norvegicus [6],14%
CCO/C(O)=C1\C(Cn2ccnc2)=NC(C)=C(C(=O)OC)C1c1cccc([N+](=O)[O-])c1.Cl (stereo unspecified),Production,Homo sapiens [7],119%
same,Production,Homo sapiens [8],92%
same,Plasma level,Rattus norvegicus [9],68 pg/mL
same,Production,Homo sapiens [10],460%
same,Production,Homo sapiens [11],10%
same,Production,Homo sapiens [12],0%
same,Production,Homo sapiens [13],67%
same,Production,Homo sapiens [14],100%
same,Plasma level,Rattus norvegicus [15],280 pg/mL
same,Production,Homo sapiens [16],112%
same,Decrease in blood pressure,Rattus norvegicus [2],38% and 28%
same,Decrease in blood pressure,Rattus norvegicus [17],51%
same,Decrease in blood pressure,Rattus norvegicus [18],34%
same,Plasma level,Rattus norvegicus [19],402 pg/mL
same,Plasma level,Rattus norvegicus [20],22 pg/mL
same,Production,Homo sapiens [21],43%
same,Plasma level,Rattus norvegicus [22],94 pg/mL
same,Plasma level,Rattus norvegicus [23],330 pg/mL
same,Plasma level,Rattus norvegicus [24],484 pg/mL
same,Production,Homo sapiens [25],431%
CCO/C(O)=C1\C(C)=NC(Cn2ccnc2)=C(C(=O)OC)C1c1ccccc1OC(F)F (stereo unspecified),Decrease in blood pressure,Rattus norvegicus [1],48%
same,Decrease in blood pressure,Rattus norvegicus [3],31%
same,IC50,[4],25 µM
O=C(O)c1ccc(OCCn2ccnc2)cc1 [DAZOXIBEN],Production,Homo sapiens [7],603%
same,Production,Homo sapiens [8],97.5%
same,Production,Homo sapiens [10],345%
same,Plasma level,Rattus norvegicus [26],384 pg/mL
same,Plasma level,Rattus norvegicus [27],270 pg/mL and 202 pg/mL
same,Production,Homo sapiens [13],69%
same,Production,Homo sapiens [14],115%
same,Production,Homo sapiens [16],463%
same,Plasma level,Rattus norvegicus [28],384 pg/mL
same,Production,Homo sapiens [29],5%
same,Production,Homo sapiens [30],2%
same,Production,Homo sapiens [21],21%
same,Production,Homo sapiens [25],460%
CCO/C(O)=C1\C(Cn2ccnc2)=NC(Cn2ccnc2)=C(C(=O)OC)C1c1cccc([N+](=O)[O-])c1 (stereo unspecified),IC50,[4],0.6 µM
COC(=O)C1=C(C)N=C(Cn2ccnc2)/C(=C(/O)OC)C1c1cccc([N+](=O)[O-])c1.Cl (stereo unspecified),Decrease in blood pressure,Rattus norvegicus [1],42%
same,Decrease in blood pressure,Rattus norvegicus [3],27%
CCO/C(O)=C1\C(COCCc2cccnc2)=NC(C)=C(C(=O)OC)C1c1cccc([N+](=O)[O-])c1.Cl (stereo unspecified),Decrease in blood pressure,Rattus norvegicus [1],40%
CCOC(=O)C1=C(C)NC(C)=C(C(=O)OC)C1c1cccc([N+](=O)[O-])c1 (stereo unspecified) [NITRENDIPINE],Production,Homo sapiens [7],136%
same,Production,Homo sapiens [10],96%
same,Plasma concentration,Rattus norvegicus [27],562 pg/mL
same,Production,Homo sapiens [11],40%
same,Production,Homo sapiens [31],84%
same,Production,Homo sapiens [12],35%
same,Production,Homo sapiens [14],112%
same,Decrease in blood pressure,Rattus norvegicus [1],33%
same,Production,Homo sapiens [16],113%
same,Production,Homo sapiens [32],87%
same,Production,Homo sapiens [33],81%
same,Plasma concentration,Rattus norvegicus [28],564 pg/mL
same,Plasma concentration,Rattus norvegicus [34],62 pg/mL
same,Plasma concentration,Rattus norvegicus [22],60 pg/mL
same,Production,Homo sapiens [25],121%
CCO/C(O)=C1\C(C)=NC(Cn2ccnc2)=C(C(=O)OC)C1c1cccc([N+](=O)[O-])c1 (stereo unspecified),IC50,[4],2.2 µM
